Assays:
Format in all cases: functional
HCC 2998 = assay: Cytotoxicity against human HCC2998 cells assessed as cell growth at 10 uM; conditions: read-out: Activity
In short: (§1)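 Single-dose NCI-60 screen at 10 µM. Cells were grown in RPMI 1640 with 5% FBS and 2 mM L-glutamine, then treated for 48 h at 37 °C. Protein was measured by SRB staining with absorbance at 515 nm. Percentage growth was recorded, and inhibition percentage was calculated as 100 minus growth percentage.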

NCI-H322M = assay: Cytotoxicity against human NCI-H322M cells assessed as cell growth at 10 uM; conditions: read-out: Activity
In short: (§2)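 NCI-60 screen: cells grown in RPMI 1640 with 5% FBS and 2 mM L-glutamine, plated at 5000–40,000 cells/well according to doubling time, and preincubated 24 h at 37 °C, 5% CO2. The single 10 µM dose (DMSO stock) was added, then incubated 48 h. Cells were TCA-fixed and stained with 0.4% SRB, read at 515 nm, and growth % calculated against time-zero and control plates.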

HCT-15 = assay: Cytotoxicity against human HCT15 cells assessed as cell growth at 10 uM; conditions: read-out: Activity; in short: as §1
LOX IMVI = assay: Cytotoxicity against human LOXIMVI cells assessed as cell growth at 10 uM; conditions: read-out: Activity; in short: as §2
SW-620 = assay: Cytotoxicity against human SW620 cells assessed as cell growth at 10 uM; conditions: read-out: Activity; in short: as §2
[1] = Growth inhibition of human NCI60 cells at 10 uM after 48 hrs by sulforhodamine B assay relative to control; conditions: NCI60, 48 h, read-out: GI
In short: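 Single-dose NCI screen at 10 µM across the 60-line panel, 48 h exposure at 37 °C after a 24 h preincubation. Adherent cells were fixed with cold TCA and stained with 0.4% SRB, and absorbance was read at 515 nm. Inhibition % was taken as 100 minus growth %, and the mean across all lines was reported.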

SNB-19 = assay: Cytotoxicity against human SNB19 cells assessed as cell growth at 10 uM; conditions: read-out: Activity; in short: as §2
[2] = Cytotoxicity against human […] cells assessed as cell growth at 10 uM; conditions: read-out: Activity; in short: as §2
PC-3 = assay: Cytotoxicity against human PC3 cells assessed as cell growth at 10 uM; conditions: read-out: Activity; in short: as §2
OVCAR-4 = assay: Cytotoxicity against human OVCAR4 cells assessed as cell growth at 10 uM; conditions: read-out: Activity; in short: as §2
HOP-92 = assay: Cytotoxicity against human HOP92 cells assessed as cell growth at 10 uM; conditions: read-out: Activity; in short: as §1
BT-549 = assay: Cytotoxicity against human BT549 cells assessed as cell growth at 10 uM; conditions: read-out: Activity; in short: as §1
MOLT-4 = assay: Cytotoxicity against human MOLT4 cells assessed as cell growth at 10 uM; conditions: read-out: Activity; in short: as §2
[3] = Cytotoxicity against human Hs 578T cells assessed as cell growth at 10 uM; conditions: read-out: Activity; in short: as §1
UO-31 = assay: Cytotoxicity against human UO31 cells assessed as cell growth at 10 uM; conditions: read-out: Activity; in short: as §2
A498 = assay: Cytotoxicity against human A498 cells assessed as cell growth at 10 uM; conditions: read-out: Activity; in short: as §1
UACC-62 = assay: Cytotoxicity against human UACC62 cells assessed as cell growth at 10 uM; conditions: read-out: Activity; in short: as §2
SF-539 = assay: Cytotoxicity against human SF539 cells assessed as cell growth at 10 uM; conditions: read-out: Activity; in short: as §2
CCRF-CEM = assay: Cytotoxicity against human CCRF-CEM cells assessed as cell growth at 10 uM; conditions: read-out: Activity; in short: as §1
SNB-75 = assay: Cytotoxicity against human SNB75 cells assessed as cell growth at 10 uM; conditions: read-out: Activity; in short: as §2
UACC-257 = assay: Cytotoxicity against human UACC257 cells assessed as cell growth at 10 uM; conditions: read-out: Activity; in short: as §2
SF-295 = assay: Cytotoxicity against human SF295 cells assessed as cell growth at 10 uM; conditions: read-out: Activity; in short: as §2
NCI-H226 = assay: Cytotoxicity against human NCI-H226 cells assessed as cell growth at 10 uM; conditions: read-out: Activity; in short: as §2
RXF 393 = assay: Cytotoxicity against human RXF393 cells assessed as cell growth at 10 uM; conditions: read-out: Activity; in short: as §2
U-251 = assay: Cytotoxicity against human U251 cells assessed as cell growth at 10 uM; conditions: read-out: Activity; in short: as §2
OVCAR-3 = assay: Cytotoxicity against human OVCAR-3 cells assessed as cell growth at 10 uM; conditions: read-out: Activity; in short: as §2
M14 = assay: Cytotoxicity against human M14 cells assessed as cell growth at 10 uM; conditions: read-out: Activity; in short: as §2
HT-29 = assay: Cytotoxicity against human HT-29 cells assessed as cell growth at 10 uM; conditions: read-out: Activity; in short: as §1
IGROV-1 = assay: Cytotoxicity against human IGROV1 cells assessed as cell growth at 10 uM; conditions: read-out: Activity; in short: as §1
KM12 = assay: Cytotoxicity against human KM12 cells assessed as cell growth at 10 uM; conditions: read-out: Activity; in short: as §2

Structure (SMILES): Cc1cc(O)cc(-c2nn(CC#N)cc2-c2ccnc(-c3ccccc3)c2)c1
- growth at 10 µM (HCC 2998): 89.2%
- growth at 10 µM (NCI-H322M): 116%
- growth at 10 µM (HCT-15): 54%
- growth at 10 µM (LOX IMVI): 95.6%
- growth at 10 µM (SW-620): 87.6%
- inhibition of growth at 10 µM [1]: 16.4%
- growth at 10 µM (SNB-19): 87%
- growth at 10 µM [2]: 84.5%
- growth at 10 µM (PC-3): 88.7%
- growth at 10 µM (OVCAR-4): 77.7%
- growth at 10 µM (HOP-92): 57.3%
- growth at 10 µM (BT-549): 93.5%
- growth at 10 µM (MOLT-4): 71%
- growth at 10 µM [3]: 84.6%
- growth at 10 µM (UO-31): 64.5%
- growth at 10 µM (A498): 84.3%
- growth at 10 µM (UACC-62): 59.8%
- growth at 10 µM (SF-539): 83.5%
- growth at 10 µM (CCRF-CEM): 85.8%
- growth at 10 µM (SNB-75): 43.2%
- growth at 10 µM (UACC-257): 95.6%
- growth at 10 µM (SF-295): 99.2%
- growth at 10 µM (NCI-H226): 77.7%
- growth at 10 µM (RXF 393): 151%
- growth at 10 µM (U-251): 87.4%
- growth at 10 µM (OVCAR-3): 107%
- growth at 10 µM (M14): 81.3%
- growth at 10 µM (HT-29): 61.9%
- growth at 10 µM (IGROV-1): 72%
- growth at 10 µM (KM12): 97.2%

From ChEMBL document CHEMBL1165950, “Design and synthesis of new potent anticancer pyrazoles with high FLT3 kinase inhibitory selectivity” (Bioorg Med Chem, 2010)
